From ChEMBL document CHEMBL1155177, “Activity against human immunodeficiency virus type 1, intracellular metabolism, and effects on human DNA polymerases of 4'-ethynyl-2-fluoro-2'-deoxyadenosine” (Antimicrob Agents Chemother, 2007)

Assays:
[1] = test system: Human immunodeficiency virus 1; assay: Ratio of EC50 for X4-HIV1MDR/C in human PHA-PBMC to EC50 for X4-HIV1NL4-3 in human MT4 cells; assay type: functional, NL4-3
[2] = test system: Human immunodeficiency virus 1; assay: Antiviral activity against R5-HIV1MDR/MM assessed as inhibition of p24 Gag protein production in human PHA-PBMC by ELISA; assay type: functional, organism-based
Summary of the method: (§1)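 PHA-stimulated PBMC (10^6 cells/ml; 10^5 cells/well) were infected with 50 TCID50 of HIV-1Ba-L or a primary multidrug-resistant isolate and cultured with drug in 10-fold serial dilutions. On day 7, supernatant p24 Gag was measured by automated chemiluminescent enzyme immunoassay. EC50 is the concentration that halves p24 relative to drug-free cultures. Triplicate assays.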

MT4 = assay: Cytotoxicity against human MT4 cells by MTT assay; assay type: functional
[3] = test system: Human immunodeficiency virus 1; assay: Ratio of EC50 for R5-HIV1MDR/MM in human PHA-PBMC to EC50 for R5-HIV1Ba-L in human PHA-PBMC; assay type: functional
[4] = test system: Human immunodeficiency virus 1; assay: Antiviral activity against R5-HIV1MDR/C assessed as inhibition of p24 Gag protein production in human PHA-PBMC by ELISA; assay type: functional, organism-based; summary of the method: as §1
[5] = test system: Human immunodeficiency virus 1; assay: Antiviral activity against R5-HIV1MDR/G assessed as inhibition of p24 Gag protein in human PHA-PBMC by ELISA relative to X4-HIV1NL4-3; assay type: functional
[6] = Cytotoxicity against human PHA-PBMC cells by MTT assay; assay type: cell-based
[7] = test system: Human immunodeficiency virus 1; assay: Antiviral activity against R5-HIV1MDR/G assessed as inhibition of p24 Gag protein production in human PHA-PBMC by ELISA; assay type: functional, organism-based; summary of the method: as §1
[8] = test system: Human immunodeficiency virus 1; assay: Antiviral activity against X4-HIV1 NL4-3 assessed as […] in human MT4 cells by MTT assay; assay type: functional, organism-based; conditions: Human immunodeficiency virus 1, NL4-3, MT4
CCRF-CEM [9] = assay: Drug uptake in human CD4+CEM cells assessed as 4'-ethynyl-2-fluoro-2'-deoxyadenosine monophosphate half life at 200 nM; assay type: ADME, cell-based; conditions: 0.2 µM
Summary of the method: (§2)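 CEM cells (10^6 cells/ml) were loaded 6 h with 200 nM [3H]-labelled nucleoside, washed thoroughly, then cultured drug-free for 0, 2, 4, 8, 12 or 24 h. Cells were extracted in 60% methanol, and mono-, di- and triphosphates were quantified by SAX HPLC with fraction scintillation counting. Values are means of 2–3 independent experiments.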

CCRF-CEM [10] = assay: Metabolic stability of the compound in human CD4+ CEM cells assessed as 4'-ethynyl-2-fluoro-2'-deoxyadenosine monophosphate intracellular levels at 200 nM after 8 hrs; assay type: ADME, cell-based; conditions: 0.2 µM; summary of the method: as §2
CCRF-CEM [11] = assay: Metabolic stability of the compound in human CEM cells assessed as 3'-azido-2',3'-dideoxythymidine monophosphate intracellular levels at 200 nM after 24 hrs; assay type: ADME, cell-based; conditions: 0.2 µM; summary of the method: as §2
CCRF-CEM [12] = assay: Metabolic stability of the compound in human CD4+ CEM cells assessed as 4'-ethynyl-2-fluoro-2'-deoxyadenosine triphosphate intracellular levels at 200 nM after 8 hrs; assay type: ADME, cell-based; conditions: 0.2 µM; summary of the method: as §2
[13] = test system: Human immunodeficiency virus 1; assay: Antiviral activity against HIV1 NL4-3 replication in human MT4 cells at 0.01 uM pretreated 24 hrs before infection assessed as protection at 0.01 uM by MTT assay; assay type: functional
[14] = test system: Human immunodeficiency virus 1; assay: Antiviral activity against HIV1 NL4-3 replication in human MT4 cells at 0.01 uM pretreated 48 hrs before infection assessed as protection at 0.01 uM by MTT assay; assay type: functional
CCRF-CEM [15] = assay: Drug level in human CD4+CEM cells assessed as increase in 4'-ethynyl-2-fluoro-2'-deoxyadenosine triphosphate level at 0.1 uM after 6 hrs; assay type: ADME, cell-based
Summary of the method: (§3)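 CEM cells (10^6 cells/ml) were incubated 6 h with 0.1, 1 or 10 µM [3H]-labelled nucleoside, then washed. Intracellular nucleosides/nucleotides were extracted in 60% methanol and separated by SAX ion-exchange HPLC on an ammonium phosphate gradient. One-minute fractions up to 40 min were scintillation-counted, and each peak plus flanking fractions were summed. Two independent experiments were run.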

CCRF-CEM [16] = assay: Drug level in human CD4+CEM cells per 10^9 cells at 0.1 uM; assay type: ADME, cell-based; summary of the method: as §3
CCRF-CEM [17] = assay: Metabolic stability of the compound in human CEM cells assessed as 3'-azido-2',3'-dideoxythymidine diphosphate intracellular levels at 200 nM after 24 hrs; assay type: ADME, cell-based; conditions: 0.2 µM; summary of the method: as §2
CCRF-CEM [18] = assay: Drug uptake in human CD4+CEM cells assessed as 4'-ethynyl-2-fluoro-2'-deoxyadenosine diphosphate half life at 200 nM; assay type: ADME, cell-based; conditions: 0.2 µM; summary of the method: as §2
CCRF-CEM [19] = assay: Drug uptake in human CD4+CEM cells assessed as 4'-ethynyl-2-fluoro-2'-deoxyadenosine triphosphate half life at 200 nM; assay type: ADME, cell-based; conditions: 0.2 µM; summary of the method: as §2
[20] = test system: Human immunodeficiency virus 1; assay: Antiviral activity against R5-HIV1Ba-L assessed as inhibition of p24 Gag protein production in human PHA-PBMC by ELISA; assay type: functional, organism-based; conditions: Human immunodeficiency virus 1, Ba-L; summary of the method: as §1
CCRF-CEM [21] = assay: Metabolic stability of the compound in human CEM cells assessed as 3'-azido-2',3'-dideoxythymidine triphosphate intracellular levels at 200 nM after 24 hrs; assay type: ADME, cell-based; conditions: 0.2 µM; summary of the method: as §2
CCRF-CEM [22] = assay: Metabolic stability of the compound in human CD4+ CEM cells assessed as 4'-ethynyl-2-fluoro-2'-deoxyadenosine diphosphate intracellular levels at 200 nM after 8 hrs; assay type: ADME, cell-based; conditions: 0.2 µM; summary of the method: as §2
[23] = Inhibition of human DNA polymerase gamma using D21/D36 DNA as a template
Summary of the method: (§4)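 Each 30-min, 37 °C reaction contained 50 mM Tris pH 8.0, 8 mM MgCl2, 60 mM KCl, 10 mM DTT, BSA, 0.3 µM [α-32P]dATP, inhibitor, and either 250 nM D21/D36 or 0.1 mg/ml activated calf thymus DNA. Enzyme was 1 unit polymerase α, 100 nM β or 2.5 nM γ. Reactions were stopped with EDTA and spotted onto DE81 filters. Incorporated dAMP was quantified by phosphorimaging to give the IC50.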

[24] = Inhibition of human DNA polymerase gamma using calf thymus DNA as a template; summary of the method: as §4
[25] = Inhibition of human DNA polymerase beta using calf thymus DNA as a template; summary of the method: as §4
[26] = Inhibition of human DNA polymerase alpha using calf thymus DNA as a template; summary of the method: as §4
[27] = Inhibition of human DNA polymerase beta using D21/D36 DNA as a template; summary of the method: as §4
[28] = test system: Human immunodeficiency virus 1; assay: Antiviral activity against HIV1 NL4-3 replication in human MT4 cells at 0.01 uM pretreated 24 hrs before infection assessed as protection at 1 uM by MTT assay; assay type: functional
[29] = test system: Human immunodeficiency virus 1; assay: Antiviral activity against HIV1 NL4-3 replication in human MT4 cells at 0.01 uM pretreated 48 hrs before infection assessed as protection at 1 uM by MTT assay; assay type: functional
CCRF-CEM [30] = assay: Drug level in human CD4+CEM cells assessed as increase in 3'-azido-2',3'-dideoxythymidine triphosphate level at 0.1 uM after 6 hrs; assay type: ADME, cell-based; summary of the method: as §3
CCRF-CEM [31] = assay: Metabolic stability of the compound in human CD4+ CEM cells assessed as 3'-azido-2',3'-dideoxythymidine monophosphate intracellular levels at 200 nM after 8 hrs; assay type: ADME, cell-based; conditions: 0.2 µM; summary of the method: as §2
CCRF-CEM [32] = assay: Metabolic stability of the compound in human CD4+ CEM cells assessed as 3'-azido-2',3'-dideoxythymidine triphosphate intracellular levels at 200 nM after 8 hrs; assay type: ADME, cell-based; conditions: 0.2 µM; summary of the method: as §2
CCRF-CEM [33] = assay: Drug uptake in human CD4+CEM cells assessed as 3'-azido-2',3'-dideoxythymidine triphosphate half life at 200 nM; assay type: ADME, cell-based; conditions: 0.2 µM; summary of the method: as §2
CCRF-CEM [34] = assay: Drug uptake in human CD4+CEM cells assessed as 3'-azido-2',3'-dideoxythymidine monophosphate half life at 200 nM; assay type: ADME, cell-based; conditions: 0.2 µM; summary of the method: as §2
CCRF-CEM [35] = assay: Metabolic stability of the compound in human CD4+ CEM cells assessed as 3'-azido-2',3'-dideoxythymidine diphosphate intracellular levels at 200 nM after 8 hrs; assay type: ADME, cell-based; conditions: 0.2 µM; summary of the method: as §2
CCRF-CEM [36] = assay: Drug uptake in human CD4+CEM cells assessed as 3'-azido-2',3'-dideoxythymidine diphosphate half life at 200 nM; assay type: ADME, cell-based; conditions: 0.2 µM; summary of the method: as §2

CC(C)(C)NC(=O)[C@@H]1C[C@@H]2CCCC[C@@H]2CN1C[C@@H](O)[C@H](Cc1ccccc1)NC(=O)[C@H](CC(N)=O)NC(=O)c1ccc2ccccc2n1
fold change (FC) [1]: 4
EC50 [2]: 220 nM
CC50 (MT4): 26000 nM
fold change (FC) [3]: 28
EC50 [4]: 37 nM
fold change (FC) [5]: 3
CC50 [6]: 78000 nM
EC50 [7]: 26 nM

CC(C)CN(C[C@@H](O)[C@H](Cc1ccccc1)NC(=O)O[C@H]1CCOC1)S(=O)(=O)c1ccc(N)cc1
fold change (FC) [1]: 12
CC50 (MT4): > 100000 nM
fold change (FC) [3]: 17
EC50 [4]: 280 nM
fold change (FC) [5]: 10
CC50 [6]: > 100000 nM
EC50 [8]: 24 nM

C#C[C@]1(CO)O[C@@H](n2cnc3c(N)nc(F)nc32)C[C@@H]1O
fold change (FC) [1]: 4
t1/2 (CCRF-CEM [9]): 8.1 h
Activity (CCRF-CEM [10]): 50%
Activity (CCRF-CEM [11]): 31%
EC50 [2]: 3 nM
Activity (CCRF-CEM [12]): 72%
Activity [13]: 75%
Activity [14]: 47%
CC50 (MT4): 11000 nM
fold change (FC) [3]: 8
Activity (CCRF-CEM [15]): 22
Drug uptake (CCRF-CEM [16]): 1730 pmol
Activity (CCRF-CEM [17]): 23%
t1/2 (CCRF-CEM [18]): 6.7 h
EC50 [4]: 4 nM
t1/2 (CCRF-CEM [19]): 17.2 h
EC50 [20]: 0.4 nM
fold change (FC) [5]: 21
Activity (CCRF-CEM [21]): 38%
CC50 [6]: 12000 nM
Activity (CCRF-CEM [22]): 45%
EC50 [8]: 1 nM
EC50 [7]: 21 nM

C#C[C@]1(COP(=O)(O)OP(=O)(O)OP(=O)(O)O)O[C@@H](n2cnc3c(N)nc(F)nc32)C[C@@H]1O
IC50 [23]: > 100000 nM
Ki [23]: 24400 nM
IC50 [24]: 10000 nM
IC50 [25]: > 100000 nM
IC50 [26]: > 100000 nM
IC50 [27]: > 100000 nM

Nc1ncnc2c1ncn2[C@H]1CC[C@@H](COP(=O)(O)OP(=O)(O)OP(=O)(O)O)O1 [DDA-TRIPHOSPHATE]
IC50 [23]: 2000 nM
Ki [23]: 4600 nM
IC50 [24]: 200 nM
IC50 [25]: 200 nM
IC50 [26]: > 100000 nM
IC50 [27]: 3000 nM

C[C@H](Cn1cnc2c(N)ncnc21)OCP(=O)(O)O [TENOFOVIR ANHYDROUS]
fold change (FC) [1]: 2
EC50 [2]: 82 nM
fold change (FC) [3]: 3
Activity [28]: 90%
EC50 [4]: 47 nM
EC50 [20]: 32 nM
fold change (FC) [5]: 3
Activity [29]: 64%
CC50 [6]: 53000 nM
EC50 [7]: 87 nM

Cc1cn([C@H]2C[C@H](N=[N+]=[N-])[C@@H](CO)O2)c(=O)[nH]c1=O [ZIDOVUDINE]
fold change (FC) [1]: 12
Activity (CCRF-CEM [30]): 2.4
Activity (CCRF-CEM [31]): 16%
Activity (CCRF-CEM [11]): 10%
EC50 [2]: 340 nM
Activity (CCRF-CEM [32]): 26%
t1/2 (CCRF-CEM [33]): 2.8 h
CC50 (MT4): > 100000 nM
fold change (FC) [3]: 22
t1/2 (CCRF-CEM [34]): 1.4 h
Drug uptake (CCRF-CEM [16]): 4349 pmol
Activity (CCRF-CEM [35]): 26%
Activity (CCRF-CEM [17]): 11%
Activity [28]: 55%
EC50 [4]: 390 nM
t1/2 (CCRF-CEM [36]): 1.6 h
fold change (FC) [5]: 12
Activity (CCRF-CEM [21]): 9%
Activity [29]: 9.2%
CC50 [6]: > 10000 nM
EC50 [8]: 33 nM
EC50 [7]: 380 nM
